Reference: publication PMC10395006 (Archives of toxicology, 2022)

Key:
[1] = molecular target: CYP2C19 (Homo sapiens, UniProt P33261); conditions: human liver microsomes
[2] = system: CYP3A4; conditions: human liver microsomes
[3] = system: HepG2 cells
[4] = molecular target: T1, CYP2D6-overexpressing HepG2 cells (Homo sapiens, UniProt P10635)
[5] = cited from earlier work
[6] = system: HepG2 cells; experiment: Mitochondrial membrane potential; format: cell-based, human; conditions: 2.5-10 μM, 24 h
[7] = system: HepG2 cells; experiment: Cellular ATP assay; format: cell-based, human; conditions: 24 h
[8] = system: HepG2 cells; experiment: Lactate dehydrogenase; format: cell-based, human; conditions: 2.5-10 μM, 24 h
[9] = system: Primary human hepatocytes; experiment: Cellular ATP assay; format: cell-based; conditions: 24 h
[10] = system: CYP1A2-overexpressing HepG2 cells; experiment: Mass spectrometry of perhexiline and metabolites in CYP-overexpressing cells; format: in vitro ADME, human; conditions: 5 μM perhexiline, 24 h
[11] = system: ATF6, ERN1, EIF2AK3, ATF4, and DDIT3 mRNA in EV control HepG2 cells; experiment: Quantitative real-time PCR of ER stress genes; format: cell-based, human; conditions: 10 μM, 24 h
[12] = system: CHOP in EV control HepG2 cells; experiment: Western blot of ER stress marker CHOP; format: cell-based, human; conditions: EV control cells upon perhexiline treatment
Summary of the method: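 Empty-vector control HepG2 cells seeded at 3 × 10^5 cells/ml in 60 mm plates and treated about 24 h after seeding, with 0.1% v/v DMSO as control. Cells lysed directly in RIPA buffer with protease inhibitor cocktail and total protein quantified. Immunoblotted with primary antibodies against CHOP, using GAPDH as loading reference.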

[13] = molecular target: T2, CYP3A4-overexpressing HepG2 cells (Homo sapiens, UniProt P08684); format: cell-based
T2 sequence (P08684 whole entry): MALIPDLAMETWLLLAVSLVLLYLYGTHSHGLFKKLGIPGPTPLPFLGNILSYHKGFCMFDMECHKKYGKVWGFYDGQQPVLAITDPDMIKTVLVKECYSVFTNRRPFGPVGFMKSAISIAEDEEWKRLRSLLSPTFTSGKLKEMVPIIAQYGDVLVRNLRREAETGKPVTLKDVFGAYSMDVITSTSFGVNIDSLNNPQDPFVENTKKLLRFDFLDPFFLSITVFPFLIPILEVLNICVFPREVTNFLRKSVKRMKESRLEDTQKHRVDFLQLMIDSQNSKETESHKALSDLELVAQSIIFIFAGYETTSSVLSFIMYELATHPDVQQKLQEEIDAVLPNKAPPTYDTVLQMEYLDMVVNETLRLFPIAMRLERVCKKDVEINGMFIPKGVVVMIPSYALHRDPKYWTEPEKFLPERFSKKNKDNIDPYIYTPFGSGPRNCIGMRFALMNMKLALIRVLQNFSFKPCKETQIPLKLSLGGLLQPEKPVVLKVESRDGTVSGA

[14] = system: CYP2C19-overexpressing HepG2 cells; experiment: Perhexiline toxicity endpoints; format: cell-based, human; conditions: 5–10 μM, 24 h
[15] = molecular target: T1, CYP2D6-overexpressing HepG2 cells; experiment: Mass spectrometry of perhexiline and metabolites in CYP-overexpressing cells; conditions: 5 μM perhexiline, 24 h
[16] = molecular target: T2, CYP3A4-overexpressing HepG2 cells; experiment: as above; conditions: 5 μM perhexiline, 24 h
[17] = system: CYP2C19-overexpressing HepG2 cells; experiment: as above; format: in vitro ADME, human; conditions: 5 μM perhexiline, 24 h
[18] = system: CYP1A2-overexpressing HepG2 cells; experiment: Perhexiline toxicity endpoints; format: cell-based, human; conditions: 5–10 μM, 24 h
[19] = system: HepG2 cells; experiment: Caspase 3/7 activity; format: cell-based, human; conditions: 7.5 or 10 μM, 24 h
[20] = molecular target: T1, CYP2D6-overexpressing HepG2 cells; format: cell-based
[21] = system: HepG2 cells; experiment: CellTiter-Blue cell viability assay; conditions: 2.5-10 μM, 24 h
[22] = CellTiter-Blue cell viability assay; conditions: human, HepG2 cells
[23] = ketoconazole (CYP3A4 inhibitor)

T1 sequence (P10635 whole entry): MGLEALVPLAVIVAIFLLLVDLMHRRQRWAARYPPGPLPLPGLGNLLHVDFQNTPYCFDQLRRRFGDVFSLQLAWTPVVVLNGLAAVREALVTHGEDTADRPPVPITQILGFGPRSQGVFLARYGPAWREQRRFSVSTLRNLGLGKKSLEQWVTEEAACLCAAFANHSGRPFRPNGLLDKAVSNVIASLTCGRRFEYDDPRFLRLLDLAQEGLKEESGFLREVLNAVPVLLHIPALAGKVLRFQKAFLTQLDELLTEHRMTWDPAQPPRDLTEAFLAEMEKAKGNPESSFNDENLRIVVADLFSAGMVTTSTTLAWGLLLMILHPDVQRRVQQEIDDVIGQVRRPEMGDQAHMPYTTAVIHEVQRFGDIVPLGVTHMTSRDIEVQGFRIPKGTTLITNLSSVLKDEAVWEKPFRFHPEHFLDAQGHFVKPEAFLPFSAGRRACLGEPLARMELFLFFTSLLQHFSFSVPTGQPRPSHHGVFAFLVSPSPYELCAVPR
Chain of CYP2C19 (P33261 whole entry): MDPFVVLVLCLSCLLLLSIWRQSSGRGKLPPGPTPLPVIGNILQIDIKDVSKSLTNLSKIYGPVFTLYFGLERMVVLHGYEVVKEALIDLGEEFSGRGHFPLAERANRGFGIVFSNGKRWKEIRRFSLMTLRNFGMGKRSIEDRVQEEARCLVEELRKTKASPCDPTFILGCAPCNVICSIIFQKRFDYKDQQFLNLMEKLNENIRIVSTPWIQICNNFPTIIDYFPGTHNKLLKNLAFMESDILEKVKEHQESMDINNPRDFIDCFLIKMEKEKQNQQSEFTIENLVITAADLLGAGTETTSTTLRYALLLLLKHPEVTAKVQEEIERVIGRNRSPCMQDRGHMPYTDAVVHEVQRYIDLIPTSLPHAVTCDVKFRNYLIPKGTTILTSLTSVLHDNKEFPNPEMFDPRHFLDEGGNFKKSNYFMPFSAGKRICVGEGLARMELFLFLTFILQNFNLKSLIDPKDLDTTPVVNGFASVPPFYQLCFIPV

With C=C(C)[C@@H]1CCC2=CC(=O)C[C@@H](C)[C@]2(C)C1 [nootkatone] the “effect on the formation of M1, M3, and M5” value ([1]; nootkatone 10 μM (CYP2C19 inhibitor)) was “did not show significant effect” and the “effect on the relative abundance of trans-OH-Phx” value ([1]; nootkatone (CYP2C19 inhibitor)) was “little effect”.

For CC(=O)N1CCN(c2ccc(OCC3COC(Cn4ccnc4)(c4ccc(Cl)cc4Cl)O3)cc2)CC1 (stereo not shown) [ketoconazole], the “suppression of formation of M3 (trans-OH-Phx-2)” value ([2]; ketoconazole 2 μM, perhexiline 30 μM) was “up to 80%”, the “effect on formation of M1 (trans-OH-Phx-1)” value [2, 23] was “reduced” and the “effect on formation of M5 (cis-OH-Phx)” value [2, 23] was “did not have effect”.

Molecule OC1CCC([C@@H](CC2CCCCN2)C2CCCCC2)CC1 (stereo in doubt) [cis-OH-Phx] has an IC50 [3] of 90 µM.

With O[C@H]1CC[C@H](C(CC2CCCCN2)C2CCCCC2)CC1 (stereo partly drawn) [M1, trans-OH-Phx-1] the “increase of M1 compared to EV control cells” value [4] was 2.6 fold.

For O[C@H]1CC[C@H](C(CC2CCCCN2)C2CCCCC2)CC1 (stereo partly drawn) [trans-OH-Phx], the “plasma trans-OH-Phx level post-dosage” value ([5]; most patients, ref Amoah et al. 1986, Cooper et al. 1984, 1987) is given as “undetectable” and the IC50 [3] is given as 56 µM.

With C1CCC(C(CC2CCCCN2)C2CCCCC2)CC1 (stereo not shown) [perhexiline] the “mitochondrial membrane potential level (JC-1)” value [6] was “significant concentration-dependent decrease”, the “cellular ATP levels at 10 μM” value ([7]; 10 μM) was “largely depleted” and the “cellular ATP levels” value ([7]; 2.5–10 μM) was “concentration-dependent decrease”. The LDH release [8] was “concentration-dependent increase”, the “concentration at which cytotoxicity was observed starting” value ([9]; hepatic cells, concentrations ranged from 2.5 μM to 15 μM) was 5 µM and the “lowest concentration at which a decrease in ATP was observed” value ([9]; primary human hepatocytes, 5 to 15 μM) was 5 µM. For the same molecule, the “parent perhexiline level vs EV control” value [10] was “significant reduction”, the “mRNA levels of ATF6, ERN1, EIF2AK3, ATF4, and DDIT3 (fold change vs DMSO)” value [11] was “significantly elevated” and the CHOP protein level [12] was “markedly increased”. For the same molecule, the “plasma perhexiline beyond 24 h after a single administration” value ([5]; known extensive metabolizers, ref Cooper et al. 1987) was “undetectable”, the “caspase 3/7 activities, EV control vs CYP3A4 cells” value [13] was “little difference” and the “effect in JC-1 staining vs EV control” value [13] was “marginal protective effect”. The “protective effect on ATP levels and LDH release vs EV control” value (“protective effect … vs EV control” below) ([13]; 5–10 μM, 24 h) was “little protective effect”, the “protective effect … vs EV control” value [14] was “little protective effect” and the “amount of parent perhexiline relative to EV control” value [15] was 1%. For the same molecule, the “parent perhexiline level vs EV control” value [16] was “significant reduction”, the “parent perhexiline level vs EV control” value [17] was “significant reduction” and the “protective effect … vs EV control” value [18] was “little protective effect”. The “caspase 3/7 activity” value [19] was “increase”, the “perhexiline-induced increase in CHOP protein vs EV control” value [20] was “greatly reduced” and the “perhexiline-induced increase in ER stress gene mRNA vs EV control” value ([20]; 10 μM, 24 h) was “drastically attenuated”. The “perhexiline-induced increase in caspase 3/7 vs EV control” value ([20]; 24 h) was “abolished”, the cell viability [21] was “significant decrease” and the IC50 at 24 h [22] was 8 µM.

For C1CCC(C(CC2CCCCN2)C2CCCCC2)CC1 (single isomer, unassigned; (-)) [(−)-perhexiline], the “clearance relative to the other enantiomer” value ([5]; attributed to CYP2D6-mediated metabolism, ref Davies et al. 2008) is given as “higher clearance rate”.
